Scp1 inh: Scp-1 phosphatase inhibitors, primary screen, biochemical, colorimetric, uHTS. Carboxy-terminal domain RNA polymerase II polypeptide A small phosphatase 1 (Homo …. Recombinant Scp1, phosphopeptide, malachite green phosphate absorbance. inhibition, % at 20 µM. 340,000 tested, 0.88% active. AID 493091, 2011;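 active means inhibition above about 50% at 20 µM, limit read from the data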
Target sequence (Q9GZU7 76-261 limits assumed): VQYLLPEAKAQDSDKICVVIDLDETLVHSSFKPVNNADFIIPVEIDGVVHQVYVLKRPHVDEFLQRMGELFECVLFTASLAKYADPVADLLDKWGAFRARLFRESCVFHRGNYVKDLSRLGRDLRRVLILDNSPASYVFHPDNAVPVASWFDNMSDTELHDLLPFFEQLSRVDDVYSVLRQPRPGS
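Test system: SCP-1 phosphatase catalytic domain, residues 76-261 | Compound dosing: One concentration, 20 µM, with 1.0% DMSO | Schedule: 45 min room-temperature reaction, 5 min colour, 30 min stabiliser | Detection: Absorbance at 630 nm | Read-out basis: % inhibition of SCP-1 phosphate liberation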
rCAG binder: binders of r(CAG) RNA repeats, primary screen, biochemical, fluorescence; r(CAG) RNA repeat, TO-PRO-1 dye displacement fluorescence; inhibition, % at 3 µM; 370,000 tested, 1.3% active; AID 651821, 2012;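 active means inhibition above the plate cutoff, the mean of all test compounds on that plate plus 3 SD, cut at about 35% in these data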;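 further: higher means more dye released from RNA so lower well fluorescence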
LMPTP block: LMPTP phosphatase inhibitors, primary screen, biochemical, fluorescence intensity, uHTS; inhibition, % at 20 µM; recombinant LMPTP-A, OMFP fluorogenic substrate; Low molecular weight phosphotyrosine protein phosphatase (Homo sapiens), P24666; 360,000 tested, 0.22% active;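 active means compounds that cut the enzyme signal by at least half of the control window in the single-dose screen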
Target sequence (P24666 whole entry, looked up): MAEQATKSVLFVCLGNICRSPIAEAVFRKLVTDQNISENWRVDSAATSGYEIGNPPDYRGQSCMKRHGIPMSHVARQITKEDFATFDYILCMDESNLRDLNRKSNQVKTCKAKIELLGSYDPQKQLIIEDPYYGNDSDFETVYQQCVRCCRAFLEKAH
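Test system – LMPTP-A enzyme · Amount – LMPTP-A at 0.625 nM final in the reaction · Buffer or medium – Bis-Tris pH 6.0, DTT, detergent · Reagent – OMFP 400 µM · Doses – single 20 µM dose · Schedule – reaction 50 min, room temperature, dark · Detection – fluorescence intensity of OMFP turnover product · Evaluation – percent inhibition versus substrate-only and uninhibited controls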
STEP inh: STEP phosphatase inhibitors, primary screen, biochemical, fluorescence intensity, uHTS; Tyrosine-protein phosphatase non-receptor type 5 (Homo sapiens), P54829; AID 588621, 2011; 360,000 tested, 0.25% active; recombinant STEP, OMFP fluorogenic substrate; inhibition, % at 20 µM;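 active means inhibition at 20 µM, scaled per plate between control wells, above about 37%, limit read from the data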
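System: isolated STEP enzyme; schedule: 20 min enzyme reaction at room temperature, protected from light; medium: Bis-Tris buffer pH 6.0, 2.5 mM DTT, 0.005% Tween 20; signal: fluorescence, 480/540 nm; dosing: single compound dose of 20 µM, 1% DMSO final; also added: OMFP substrate, 25 µM final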
NadD inh: inhibitors of S. aureus NadD, primary screen, biochemical, colorimetric, uHTS. inhibition, % at 20 µM. 360,000 tested, 0.78% active. purified NadD enzyme, colorimetric absorbance read-out. Nicotinate-nucleotide adenylyltransferase NadD (Staphylococcus aureus N315); in the data active means inhibition above about 26%
STEP inh conf: STEP phosphatase inhibitor hit confirmation, biochemical, fluorescence intensity, single concentration. shares compounds with STEP inh. recombinant STEP, OMFP fluorogenic substrate. inhibition, % at 20 µM. 520 tested, 32% active. AID 623866, 2012; call rule not given here
Hits are given with their value; n = inactive; x = not tested or not shown. In the library only some 2.6% were active in any assay of this set; here they are far more common.

SMILES	Scp1 inh	rCAG binder	LMPTP block	STEP inh	NadD inh	STEP inh conf
COc1ccc2c(c1)CCCN2C(=O)C1CCCN(S(=O)(=O)c2cccc3ccccc23)C1 (stereo not drawn)	x	n	x	x	x	x
O=S1OCCN1c1ccccc1 (stereo not drawn)	n	n	n	42	n	n
CC1(C)Cc2c(sc(NC(=O)C(=O)NCCCN3CCOCC3)c2C#N)CO1	n	n	n	68	n	n
COc1ccc(N2CCN(c3nc4c(C)cccn4c(=O)c3C=C(C#N)C#N)CC2)cc1	n	n	n	63	n	n
O=[N+]([O-])c1ccc(NN=Cc2cccc3ccccc23)cc1	n	n	n	n	n	x
COc1ccc(-c2csc(NC(=O)C3=NN(c4ccccc4)C(=O)CC3)n2)cc1	n	n	n	n	n	x
CN1CC=C(c2ccc(C(F)(F)F)cc2)N(c2ccccc2)C1=O	x	n	x	x	x	x
Cc1ccc(S(=O)(=O)NCCN2CCNC2=O)cc1	n	n	n	n	n	x
CC1C=CC=CCCC=CC=CC=CC=CC(OC2O[C@H](C)[C@@H](O)[C@H](N)[C@@H]2O)CC(O)C(C(=O)O)C(O)CC(=O)CC(O)C(O)CCC(O)CC(O)CC(O)CC(=O)OC(C)C(C)C1O (stereo partly drawn)	x	n	x	x	x	x
CCN(CC)C(=O)CC[C@H]1CC[C@]2(CCCN(Cc3ccc(N(C)C)cc3)C2)O1	x	n	x	x	x	x
COCCCNC(=O)C[C@H]1C[C@@]2(C(=O)OC)C(=C[C@H](C(C)(C)C)O[C@@H]2C)N(Cc2ccco2)C1=O	x	n	x	x	x	x
COc1ccc(NC(=O)c2ccc3c(SCC(=O)O)c4c(nc3c2)CCCC4)cc1Cl	x	n	x	x	x	x
COc1ccccc1CNC(=O)C[C@H]1CC[C@H]2[C@H](COc3ccc(NS(=O)(=O)c4ccc(C)cc4)cc3C(=O)N2C)O1	x	n	x	x	x	x
O=C(O)c1ccccc1-c1ccccc1C(=O)Nc1ccc(F)cc1	n	n	n	n	n	x
O=C(COC(=O)c1cccc(F)c1)NC(=O)NC1CCCC1	n	n	n	n	n	x
Cc1cccc(N2CCN(S(=O)(=O)c3ccc4c(c3)CCN4C(=O)CCC(=O)O)CC2)c1C	n	n	n	41	n	n
O=C(COc1ccc2c(c1)oc(=O)c1ccccc12)N[C@@H](Cc1ccccc1)C(=O)O	n	n	n	n	n	x
Cc1csc2ncc(C(=O)NCc3ccccn3)c(=O)n12	n	n	n	98	n	n
CN(C)c1ccc(C(=S)N2CCN(Cc3ccccc3)CC2)cc1	n	n	n	85	n	39
CCCCC(=O)Nc1ccc2c(c1)nc(CCN1CCOCC1)n2C	n	n	n	46	n	n
CCCCNS(=O)(=O)c1cc(-c2nn(C)c(=O)c3ccccc23)ccc1C	n	n	n	58	n	n
Cc1cccc(C)c1NC(=S)N(Cc1ccco1)C1CCN(C(C)C)CC1	n	n	n	46	n	n
Cc1ccc(C(=O)N/C(=C\c2ccccc2)C(=O)OCc2ccccc2)cc1	n	n	n	60	n	n
O=C(O)/C(=C\c1cccc(F)c1)c1ccc(S(=O)(=O)N2CCCCC2)s1	n	n	n	n	n	x
Cc1csc(NC(=O)CCCC(=O)O)c1-c1nc2ccccc2s1	n	n	n	93	n	n
SMILES	Scp1 inh	rCAG binder	LMPTP block	STEP inh	NadD inh	STEP inh conf
COc1cc2c(cc1NC(=O)c1cccc([N+](=O)[O-])c1)oc1ccccc12	n	n	66	84	n	n
O=C(CSS(=O)(=O)O)N1CCN(C(=O)c2ccoc2)CC1	n	n	n	77	n	n
COc1ccc2ccccc2c1/C=N/NC(=O)c1nnn(-c2nonc2N)c1CN(C)C	n	n	n	n	n	x
COc1cc(NC(=S)N2CCN(C)CC2)c(OC)cc1Cl	n	n	n	42	n	28
COc1ccc(NC(=S)N2CCN(c3ncccn3)CC2)c(OC)c1	n	n	n	85	n	n
Cc1c(C(C)c2ccccc2O)c2ccccc2n1C (stereo not drawn)	x	n	x	x	x	x
Cc1cccc2nc3ccccc3cc12	n	n	n	n	n	x
O=S(=O)(Nc1ccc(Cl)cc1)c1ccc(N2CCOCC2)c(NC(=S)NCCN2CCOCC2)c1	n	n	n	92	n	71
O=C(N[C@H](C(=O)N1CCC[C@H]1C(=O)NCCc1ccccc1Cl)c1ccccc1)c1ccc(Cl)c(Cl)c1	x	n	x	x	x	x
CCOc1ccc(OCC)c(NC(=O)CCSCCc2ccccn2)c1	n	n	n	97	n	n
Cc1ccccc1NS(=O)(=O)c1cccc(C(=O)Nc2cccc(C(=O)O)c2)c1	n	n	n	n	n	x
Cc1cc(C)cc(NC(=S)NC2CC3CCCC(C2)N3C2CCCC2)c1 (stereo not drawn)	n	n	n	40	n	n
O=C1CCCN1CCCNS(=O)(=O)c1ccc(Br)cc1	n	n	n	n	n	x
COc1cccc(C2CC3(CC(C)(C)NC(=S)N3)Oc3cc(O)ccc32)c1 (stereo not drawn)	n	n	n	112	n	n
O=C1C(=O)N(CCCO)C(c2ccc(Br)cc2)/C1=C(\O)c1ccc(Br)cc1 (stereo not drawn)	n	n	n	41	n	38
S=C(c1ccc(Br)cc1)N1CCN(Cc2ccccc2)CC1	n	n	n	90	n	38
CC(C)CCN(CCC(C)C)C/C(O)=C(\C#N)c1nc(-c2ccccc2)cs1	n	n	n	n	n	x
Cc1cccc(N2C(=O)C(O)=C(C(=O)c3cccs3)C2c2ccc(F)cc2)n1 (stereo not drawn)	n	n	n	n	n	x
CCCCN1CCS(=O)(=O)N(Cc2cn(Cc3cccc(Cl)c3)nn2)C(C(=O)OC)C1 (stereo not drawn)	x	n	x	x	x	x
CCOC(=O)N1CCN(C(=O)/C(=C/c2ccc(OC)c(OC)c2)NC(=O)c2ccccc2)CC1	n	n	n	n	n	x
Cc1ccc(C(=S)N2CCN(Cc3ccccc3)CC2)s1	n	n	n	78	n	42
Cc1ccc(-c2nnc(SCc3ccc([N+](=O)[O-])cc3)n2-c2ccccc2)cc1	x	n	x	x	x	x
Cc1ccccc1N1CCN(C(=S)c2ccc(-c3cccc([N+](=O)[O-])c3)o2)CC1	n	n	n	44	n	26
Cn1c2ccccc2c2cc(C(=O)NNC(=O)CCl)sc21	n	n	n	n	n	x
Oc1ccc(C(=S)N2CCN(Cc3ccccc3)CC2)cc1	n	n	n	62	n	n
COc1ccc(S[C@]2(C(=O)N3CCCC3)CC(=O)N(c3ccc4c(ccn4C)c3)[C@@H]2c2ccc(OC)cc2)cc1	x	n	x	x	x	x
CCN(CC)C(=O)CC[C@@H]1CC[C@]2(CCCN(C(=O)c3ccco3)C2)O1	x	n	x	x	x	x

High-throughput results from PubChem.
